KCNK9 block: KCNK9 potassium channel inhibitors, primary screen, HEK293 cells, thallium flux. Potassium channel subfamily K member 9 (Homo sapiens), Q9NPC2. FluxOR thallium flux fluorescence; active compounds read low. B-score at 10 µM. 310,000 compounds, 1.2% hits. AID 488922, 2010;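 active = ratio B-score over 3 SD below the library mean, with starting fluorescence within 5 SD of its mean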;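 also: negative B-score means less thallium flux so channel inhibition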
KCNQ1 inh: inhibitors of human KCNQ1 channel, primary screen, cell-based, thallium flux, high-throughput | Potassium voltage-gated channel subfamily KQT member 1 (Homo sapiens), P51787 | CHO-K1 KCNQ1, FluxOR thallium flux fluorescence; active compounds read high | B-score at 10 µM | 310,000 compounds, 1.3% hits | AID 2642, 2010;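 active = compounds whose thallium flux B-score, printed positive for inhibition, exceeds three library SD while starting fluorescence stays within three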;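 also: channel opened by potassium depolarization with thallium stimulus after 20 min compound exposure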
KCNQ1 pot: potentiators or activators of KCNQ1 channel, primary screen, cell-based, thallium flux, high-throughput. 310,000 compounds, 0.35% hits. Potassium voltage-gated channel subfamily KQT member 1 (Homo sapiens), P51787. AID 2648, 2010. B-score at 10 µM. CHO-K1 KCNQ1, thallium flux FluxOR fluorescence; active compounds read high;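 active = fluorescence ratio B-score, a plate-corrected score, at least three library SD, with initial intensity B-score within 5 SD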
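Test system: CHO-K1 cells stably expressing KCNQ1 / Medium: assay buffer / Also added: depolarizing K+/Tl+ stimulus, K2SO4 and Tl2SO4 each 12.5 mM in 5x stock / Incubation: 90 min dye loading and 20 min compound exposure, both at room temperature / Signal: thallium influx via FluxOR fluorescence, kinetic imaging / Evaluation: B score of baseline-normalized fluorescence ratio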
hERG rescue: hERG rescue from dofetilide block, primary screen, cell-based, CHO-hERG, FluxOR thallium flux, dofetilide IC70. Voltage-gated inwardly rectifying potassium channel KCNH2 (Homo sapiens), Q12809. dofetilide IC70 present. activation (rescue from dofetilide block), less the hit threshold, % at 10 µM. 310,000 compounds, 0.51% hits;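 active = activation above the mean of controls blocked by dofetilide plus 5 SD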;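 also: thallium influx through hERG after potassium depolarization seen as dye fluorescence rise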
Kir21 block: inhibitors of mouse Kir2.1 inward-rectifier potassium channel. HEK293-Kir2.1, FluxOR thallium flux fluorescence; active compounds read low. Inward rectifier potassium channel 2 (Mus musculus), P35561. B-score at 10 µM. 310,000 compounds, 0.85% hits;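 active = fluorescence ratio B-score at or below minus 3 SD of library scores, with starting-brightness B-score within 2 SD, cut at about -4.2 in these data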;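 also: channel flux triggered by added potassium and thallium sulfate stimulus; B-score of peak minus minimum fluorescence over baseline after thallium stimulus; more negative B-score means stronger Kir2.1 block with less thallium influx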
KCNK3 inh: human KCNK3 channel inhibitors, primary screen, CHO cells, FluxOR thallium flux, B-score | Potassium channel subfamily K member 3 (Homo sapiens), O14649 | 340,000 compounds, 0.84% hits | B-score at 10 µM | FluxOR fluorescence; active compounds read low;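 active = B-score under library mean minus 4 SD, starting fluorescence ratio at most library mean plus 5 SD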;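 also: more negative B-score means stronger inhibition of thallium flux through KCNK3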
Target sequence (O14649 whole entry, looked up): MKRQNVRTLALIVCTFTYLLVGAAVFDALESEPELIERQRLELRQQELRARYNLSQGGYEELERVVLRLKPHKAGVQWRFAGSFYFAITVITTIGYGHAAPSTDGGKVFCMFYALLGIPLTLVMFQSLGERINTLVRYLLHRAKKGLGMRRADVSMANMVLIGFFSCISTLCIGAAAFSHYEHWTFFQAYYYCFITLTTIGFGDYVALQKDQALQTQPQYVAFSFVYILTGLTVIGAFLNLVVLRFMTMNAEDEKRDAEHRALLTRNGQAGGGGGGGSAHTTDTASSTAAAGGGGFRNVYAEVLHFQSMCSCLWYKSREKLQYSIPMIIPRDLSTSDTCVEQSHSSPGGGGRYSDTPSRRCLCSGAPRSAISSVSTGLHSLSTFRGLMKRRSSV
KCNK9 block conf: KCNK9 potassium channel inhibitors, confirmation, HEK293 cells, thallium flux, duplicate | shares compounds with KCNK9 block | FluxOR thallium flux fluorescence | inhibition, % at 10 µM | 4,900 compounds, 43% hits;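 active = thallium signal inhibited by more than 5 SD of the compound-free buffer control wells, on both duplicate plates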;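 also: 0% = assay buffer control wells without compound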
Kir21 sel: mouse Kir2.1 channel inhibition, confirmation, selectivity assay for KCNK9 modulator project, cell-based, HEK293, thallium flux; shares compounds with KCNK9 block; Kir2.1 cells, FluxOR thallium flux fluorescence; inhibition, % at 10 µM; 4,900 compounds, 4% hits; AID 492993, 2010;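 active = thallium signal drop more than 5 SD beyond the mean of the no-compound control wells, seen in both duplicate plates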;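 also: signal is fluorescence rise after thallium addition divided by baseline fluorescence; plate controls were assay buffer only for no effect and full block by chlorpromazine control for full effect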
HEK293 Tl ctr: thallium flux in non-induced HEK293 cells, confirmation, counter-screen for KCNK9 inhibitor project, cell-based, second counter screen, non-induced KCNK9-HEK293 | inhibition, % at 10 µM | FluxOR thallium flux | shares compounds with KCNK9 block | 4,900 compounds, 40% hits;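 active = thallium signal drop beyond 5 SD of the untreated control mean, on both duplicate plates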;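 also: plate controls were buffer only IC0 wells for no effect and SID17386958 at its maximal inhibitory level for full effect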
Starred values were filed as active, the others as inactive; i = inactive; x = not tested or not shown; ! = repeats disagree. Compounds with a hit are over-represented: about 3.7% of the library has one in this group of screens.

SMILES | KCNK9 block | KCNQ1 inh | KCNQ1 pot | hERG rescue | Kir21 block | KCNK3 inh | KCNK9 block conf | Kir21 sel | HEK293 Tl ctr
Cc1ccc2nc(SCC(=O)NC3CCS(=O)(=O)C3)[nH]c2c1 (stereo not drawn) | x | x | x | x | x | i | x | x | x
O=C(c1cnc(Cl)c(Cl)c1)N1CCN(S(=O)(=O)c2ccc3ccccc3c2)CC1 | x | x | x | x | x | i | x | x | x
O=C(OCC1OC(n2ncc(=O)[nH]c2=O)C(OC(=O)c2ccccc2)C1OC(=O)c1ccccc1)c1ccccc1 (stereo not drawn) | i | i | i | -24 | -0.49 | i | i | i | 33%*
O=C(COc1ccccc1)Nc1nnc(-c2ccc3c(c2)CCCC3)o1 | i | i | i | -17 | -2.1 | i | x | x | x
CN(C)CCNC(=O)c1onc(CSc2ccc(F)cc2)c1C(=O)NCCN(C)C | i | i | i | -7 | 0.7 | i | x | x | x
CN1CCN(CC(O)COc2ccc(Cl)cc2)CC1 (stereo not drawn) | i | i | i | -4 | -1.6 | i | x | x | x
CCOc1cc(N2CCOCC2)c(OCC)cc1NC(=O)CN1CCC(Cc2ccccc2)CC1 | i | i | i | -4 | -1.8 | i | i | i | i
CCCCc1ccc(NC(=O)CN(C)CC(=O)Nc2ccccc2Cl)cc1 | i | i | i | -11 | -0.53 | i | i | i | i
CC(=NNC(=S)N1CC2CCC(CC2)C1)c1ccncn1 | x | x | x | x | x | i | x | x | x
Cc1ccc(-c2nc(N)sc2CC(=O)OCC(=O)N2C(C)CCCC2C)cc1 (stereo not drawn) | i | i | i | -7 | 1.2 | i | i | i | i
O=C(Cc1ccccc1Cl)c1ccccc1 | x | x | x | x | x | i | x | x | x
O=C1NC(=O)C2(CCCC2C(=O)O)N1 (stereo not drawn) | x | x | x | x | x | i | x | x | x
O=c1oc2ccccc2cc1-c1csc(NN=C2CCCCC2)n1 | i | i | i | -7 | 0.09 | i | i | i | i
COCCCNC(=O)C[C@H]1C[C@H](C(=O)N2CCCCC2)[C@@]2(CCc3ccccc3)c3[nH]c4cc(CCC(=O)N(C)C)ccc4c3CCN2C1=O | x | x | x | x | x | i | x | x | x
Cc1ccc(S(=O)(=O)CCC(O)c2ccc(Cl)cc2)cc1 (stereo not drawn) | i | i | i | -4 | 0.38 | i | x | x | x
Cc1c(NC(=O)C(C)Sc2nc(N)cc(=O)[nH]2)c(=O)n(-c2ccccc2)n1C (stereo not drawn) | x | x | x | x | x | i | x | x | x
CCN(c1ccccc1)c1nc2ccsc2c(=O)s1 | i | i | i | -13 | -1.3 | i | i | i | i
CCCCNC(=O)CNC(=S)N(Cc1ccccc1)Cc1cccs1 | i | i | i | -7 | -2.4 | i | x | x | x
Cc1ccccc1N=C(NOCc1ccc(Cl)cc1Cl)c1nonc1N | -16* | i | i | -11 | 1.5 | i | 82%* | i | 46%*
COc1ccc(Cl)cc1NC(=O)CN(C)CC(=O)NC(C)c1ccccc1 (stereo not drawn) | i | i | i | -13 | -0.37 | i | x | x | x
CCOC(=O)Cn1cnc2scc(-c3ccc(C)cc3)c2c1=O | i | i | i | -12 | 0.79 | i | i | i | i
CCN(CC)C(=O)c1cccc(NC(=O)C2CCN(C(=O)c3cccs3)CC2)c1 | x | x | x | x | x | i | x | x | x
Cc1cc(OCC(=O)OCC(=O)Nc2cc(S(=O)(=O)N3CCOCC3)ccc2Cl)ccc1Cl | x | x | x | x | x | i | x | x | x
Cn1c2ccccc2c(=O)c2c(=O)n(-c3ccc(F)cc3)c(-c3cccs3)nc21 | i | i | i | -2 | -1.2 | i | x | x | x
Cc1ccc(Nc2nc(CSc3nnc(-c4cccnc4)n3-c3ccccc3C)cs2)cc1 | -9.9* | i | i | -14 | 1.2 | i | i | i | i
SMILES | KCNK9 block | KCNQ1 inh | KCNQ1 pot | hERG rescue | Kir21 block | KCNK3 inh | KCNK9 block conf | Kir21 sel | HEK293 Tl ctr
O=C(NCCO)N1c2ccccc2Sc2ccccc21 | i | i | i | -3 | -0.01 | i | x | x | x
CC1(C2CC2)NC(=O)N(CC(=O)Nc2ccccc2F)C1=O (stereo not drawn) | x | x | x | x | x | i | x | x | x
Cc1[nH]c2ccc(C(=O)NCCN3CCOCC3)cc2c1C | i | i | i | -6 | -0.07 | i | x | x | x
O=C(NCc1ccccc1)/C(=C/c1ccc(OC(F)F)cc1)c1ccccc1 | -11* | i | i | -7 | 0.29 | i | 40%* | i | 50%*
O=C(NC(=S)NC1CCCCC1)c1ccccc1[N+](=O)[O-] | i | i | i | -1 | 0.76 | i | x | x | x
CSc1ccccc1NS(=O)(=O)c1cccc2nonc12 | i | i | i | -6 | 1.2 | i | x | x | x
COC(=O)c1c(NC(=O)Cc2ccccc2)sc2c1C(C(=O)OC)CC2 (stereo not drawn) | i | i | i | -22 | -1.5 | i | i | i | i
CN[C@H]1CC[C@@H](c2ccc(Cl)c(Cl)c2)c2ccccc21 | -8.6*! | i | i | x | -6.2* | i | 34%* | i | x
COc1ccc(C(=O)C(OC(=O)c2ccccc2Cl)c2ccccc2)cc1 (stereo not drawn) | -8.1* | i | i | -10 | 0.45 | i | 60%* | i | 24%*
CCOC(=O)c1c(C)[nH]c(C)c1C(=O)CSc1nc2ccccc2c(=O)n1-c1ccccc1C | -9.6* | i | i | -12 | 0.63 | i | 32%* | i | 34%*
COc1c(C)cc(Br)cc1C(=O)Nc1cccc(NC(=O)c2ccco2)c1 | -11* | i | i | -15 | -0.29 | -11* | 67%* | i | i

Assay outcomes from PubChem.
